In ChEMBL document CHEMBL1833842, “1,3-Dihydro-2H-indol-2-ones derivatives: design, synthesis, in vitro antibacterial, antifungal and antitubercular study” (2011) one finds MIC, MIC99 and inhibition of growth data, which are given here for eight compounds.

≈ marks a conversion by molar mass, not a printed value.

A word on the MIC: it is the least concentration at which growth counts as inhibited. A lower MIC goes with a more susceptible organism. By MIC99 is commonly meant the lowest concentration that inhibits either 99% of growth or 99% of the strains tested, depending on the study. A lower MIC99 goes with greater potency.

For one assay, the system named is Aspergillus clavatus. Description: Antifungal activity against 10^8 CFU/mL Aspergillus clavatus MTCC 1323 by broth microdilution method. Type of assay: functional. Put shortly: (§1)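 Fungal MTCC cultures came from IMTECH Chandigarh. Mueller-Hinton broth served as growth and dilution medium, with DMSO as diluent. Inoculum was set to 10⁸ CFU/mL by turbidity. Serial dilutions from a 2000 stock gave a primary screen at 500, 250 and 125, followed by a secondary dilution series for actives. MIC was the lowest concentration inhibiting growth.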
In general terms: In broth dilution the organism is exposed to a series of concentrations in liquid medium.

A further assay concerns Streptococcus pyogenes. Kind of assay: Antibacterial activity against 10^8 CFU/mL Streptococcus pyogenes MTCC 442 by broth microdilution method. Type of assay: functional. The method in brief: (§2)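 MTCC bacterial strains from IMTECH Chandigarh were grown in Mueller-Hinton broth, which was also used to dilute the compounds. Inoculum was turbidity-adjusted to 10⁸ CFU/mL, and DMSO served as diluent. Compounds from a 2000 stock were screened first at 500, 250 and 125; actives were retested in a second dilution series. Tubes were incubated overnight at 37 °C, and MIC was the lowest concentration with no visible growth. Clear tubes were subcultured overnight at 37 °C to tell bacteriostatic from bactericidal.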

The subject of another assay is Aspergillus niger. Description: Antifungal activity against 10^8 CFU/mL Aspergillus niger MTCC 282 by broth microdilution method. Type of assay: functional. The method in brief:
as §1

For a further assay, the system named is Escherichia coli. Kind of assay: Antibacterial activity against 10^8 CFU/mL Escherichia coli MTCC 443 by broth microdilution method. Type of assay: functional. The method in brief:
as §2

The subject of a further assay is Salmonella typhi. Description: Antibacterial activity against 10^8 CFU/mL Salmonella typhi MTCC 98 by broth microdilution method. Type of assay: functional, Salmonella enterica subsp. enterica serovar Typhi. The method in brief: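 Broth microdilution in Mueller-Hinton broth with MTCC strains, inoculum adjusted by turbidity to 10⁸ CFU/mL. Compounds were diluted from DMSO. Primary screen used 500, 250 and 125 concentrations, and actives were serially diluted further. Tubes were incubated overnight at 37 °C. MIC was the lowest concentration with no visible growth. Clear tubes were subcultured overnight at 37 °C to judge bacteriostatic versus bactericidal.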

A further assay concerns Klebsiella pneumoniae. Description: Antibacterial activity against 10^8 CFU/mL Klebsiella pneumoniae MTCC 109 by broth microdilution method. Type of assay: functional. Put shortly: as §2
The test system of another assay is Staphylococcus aureus. Description: Antibacterial activity against 10^8 CFU/mL Staphylococcus aureus MTCC 96 by broth microdilution method. The format is functional. The method in brief: as §2
Assay [1] has as its system Mycobacterium tuberculosis. Kind of assay: Antituberculosis activity against 5 x 10^4 inoculum per tube Mycobacterium tuberculosis H37Rv after 24 hrs by Lowenstein-Jensen method. The format is functional. Put shortly:
(§3)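 Conventional Lowenstein-Jensen method. Compound dilutions were made from a DMSO stock and added to liquid L-J medium, which was sterilized by inspissation. Tubes were incubated 24 h at 37 °C, then streaked with H37Rv (5 × 10⁴ bacilli per tube) harvested into 0.85% saline. Growth was checked at 12, 22 and 28 days at 37 °C against medium-only controls. MIC was the concentration giving no colonies or <20 colonies.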

In another assay the test system is Candida albicans. Description: Antifungal activity against 10^8 CFU/mL Candida albicans MTCC 227 by broth microdilution method. The format is functional. Put shortly:
as §1

For the next assay, the system named is Bacillus subtilis. Description: Antibacterial activity against 10^8 CFU/mL Bacillus subtilis MTCC 441 by broth microdilution method. Type of assay: functional. Put shortly: as §2
For a further assay, the system named is Pseudomonas aeruginosa. Description: Antibacterial activity against 10^8 CFU/mL Pseudomonas aeruginosa MTCC 1688 by broth microdilution method. Type of assay: functional. The method in brief: as §2
Assay [2] deals with Mycobacterium tuberculosis. Description: Antituberculosis activity against 5 x 10^4 bacilli per tube Mycobacterium tuberculosis H37Rv assessed as growth inhibition at 1000 ug/mL incubated for 24 hrs measured after 28 days. The format is functional. Conditions: read-out: GI. The method in brief: as §3
Assay [3] relates to Mycobacterium tuberculosis. Kind of assay: Antituberculosis activity against 5 x 10^4 bacilli per tube Mycobacterium tuberculosis H37Rv assessed as growth inhibition at 62.5 ug/mL incubated for 24 hrs measured after 28 days. Conditions: read-out: GI. Type of assay: functional. The method in brief:
as §3

Assay [4] concerns Mycobacterium tuberculosis. Kind of assay: Antituberculosis activity against 5 x 10^4 bacilli per tube Mycobacterium tuberculosis H37Rv assessed as growth inhibition at 25 ug/mL incubated for 24 hrs measured after 28 days. Type of assay: functional. Conditions: read-out: GI. Put shortly: as §3

As for `CC1=C(c2nnc(/N=C3\C(=O)Nc4ccccc43)s2)C(c2ccccc2)NC(=O)N1` (stereo unspecified), the MIC is 250 µg/mL (≈ 600 µM) in the assay on Aspergillus clavatus, 250 µg/mL (≈ 600 µM) against Aspergillus niger, 1000 µg/mL (≈ 2400 µM) in assay [1] and 250 µg/mL (≈ 600 µM) against Candida albicans. Besides, the MIC99 with Streptococcus pyogenes was determined as 500 µg/mL (≈ 1200 µM); against Escherichia coli it was 500 µg/mL (≈ 1200 µM); with Salmonella typhi (Salmonella enterica), 250 µg/mL (≈ 600 µM); in the assay with Klebsiella pneumoniae it was 250 µg/mL (≈ 600 µM); with Staphylococcus aureus, 500 µg/mL (≈ 1200 µM); against Bacillus subtilis, 500 µg/mL (≈ 1200 µM). In the assay on Pseudomonas aeruginosa, this compound had an MIC99 of 250 µg/mL (≈ 600 µM). Also, the inhibition of growth at 1000 µg/mL in assay [2] was 98%.

Take `CC1(C)S[C@@H]2[C@H](NC(=O)[C@H](N)c3ccccc3)C(=O)N2[C@H]1C(=O)O` [AMPICILLIN]: the MIC99 against Streptococcus pyogenes is 100 µg/mL (≈ 286 µM); in the assay with Escherichia coli it was 100 µg/mL (≈ 286 µM); against Salmonella typhi (Salmonella enterica), 100 µg/mL (≈ 286 µM); against Klebsiella pneumoniae, 100 µg/mL (≈ 286 µM); against Staphylococcus aureus, 250 µg/mL (≈ 715 µM); in the assay with Bacillus subtilis, 100 µg/mL (≈ 286 µM). This compound yielded an MIC99 in the assay on Pseudomonas aeruginosa of 100 µg/mL (≈ 286 µM).

Turning to GENTAMICIN, the MIC99 against Streptococcus pyogenes was found to be 0.5 µg/mL; in the assay with Escherichia coli, 0.05 µg/mL; with Salmonella typhi (Salmonella enterica subsp. enterica serovar Typhi) it was 1 µg/mL; in the assay on Klebsiella pneumoniae, 0.05 µg/mL; in the assay with Staphylococcus aureus it was 0.25 µg/mL; in the assay on Bacillus subtilis it was 0.5 µg/mL. In addition, the MIC99 in the assay with Pseudomonas aeruginosa turned out to be 1 µg/mL.

Take `CC1=C(c2nnc(/N=C3\C(=O)Nc4ccc([N+](=O)[O-])cc43)s2)C(c2ccccc2)NC(=S)N1` (stereo unspecified): the MIC against Aspergillus clavatus was found to be 250 µg/mL (≈ 524 µM); in the assay with Aspergillus niger, 100 µg/mL (≈ 209 µM); in [1], 62.5 µg/mL (≈ 131 µM); against Candida albicans, 250 µg/mL (≈ 524 µM). Besides, the MIC99 stood at 200 µg/mL (≈ 419 µM) against Streptococcus pyogenes; 62.5 µg/mL (≈ 131 µM) with Escherichia coli; 100 µg/mL (≈ 209 µM) in the assay with Salmonella typhi (Salmonella enterica); 100 µg/mL (≈ 209 µM) with Klebsiella pneumoniae; 100 µg/mL (≈ 209 µM) against Staphylococcus aureus; 100 µg/mL (≈ 209 µM) against Bacillus subtilis. For the same compound, the MIC99 with Pseudomonas aeruginosa worked out at 100 µg/mL (≈ 209 µM). Moreover, the inhibition of growth at 62.5 µg/mL in assay [3] is 99%.

With `CC1=C(c2nnc(/N=C3\C(=O)Nc4ccc(F)cc43)s2)C(c2ccccc2)NC(=S)N1` (stereo unspecified), the MIC came to 100 µg/mL (≈ 222 µM) against Aspergillus clavatus, 100 µg/mL (≈ 222 µM) with Aspergillus niger, 25 µg/mL (≈ 55.5 µM) in assay [1] and 100 µg/mL (≈ 222 µM) in the assay on Candida albicans. For the same compound, the MIC99 against Streptococcus pyogenes is 100 µg/mL (≈ 222 µM); against Escherichia coli, 62.5 µg/mL (≈ 139 µM); in the assay with Salmonella typhi (Salmonella enterica) it was 100 µg/mL (≈ 222 µM); with Klebsiella pneumoniae, 100 µg/mL (≈ 222 µM); against Staphylococcus aureus, 62.5 µg/mL (≈ 139 µM); in the assay on Bacillus subtilis, 100 µg/mL (≈ 222 µM). The same compound had an MIC99 with Pseudomonas aeruginosa of 62.5 µg/mL (≈ 139 µM). Also, in [4], the inhibition of growth at 25 µg/mL turned out to be 99%.

For `CC1=C(c2nnc(/N=C3\C(=O)Nc4ccc(Cl)cc43)s2)C(c2ccccc2)NC(=S)N1` (stereo unspecified), the MIC was determined as 500 µg/mL (≈ 1070 µM) in the assay on Aspergillus clavatus, 500 µg/mL (≈ 1070 µM) against Aspergillus niger, 62.5 µg/mL (≈ 134 µM) in assay [1] and 500 µg/mL (≈ 1070 µM) in the assay with Candida albicans. The MIC99 in the assay on Streptococcus pyogenes came to 200 µg/mL (≈ 428 µM); with Escherichia coli it was 200 µg/mL (≈ 428 µM); against Salmonella typhi (Salmonella enterica) it was 200 µg/mL (≈ 428 µM); in the assay on Klebsiella pneumoniae it was 200 µg/mL (≈ 428 µM); against Staphylococcus aureus it was 200 µg/mL (≈ 428 µM); with Bacillus subtilis, 100 µg/mL (≈ 214 µM). Also, in the assay with Pseudomonas aeruginosa, the MIC99 came out at 100 µg/mL (≈ 214 µM). In addition, in assay [3], the inhibition of growth at 62.5 µg/mL was 99%.

Consider `CCn1cc(C(=O)O)c(=O)c2cc(F)c(N3CCNCC3)cc21` [NORFLOXACIN], for which the MIC99 against Streptococcus pyogenes, with Escherichia coli, against Salmonella typhi (Salmonella enterica), in the assay with Klebsiella pneumoniae, against Staphylococcus aureus and in the assay with Bacillus subtilis was 10 µg/mL (≈ 31.3 µM) each time. Moreover, the MIC99 in the assay with Pseudomonas aeruginosa was found to be 10 µg/mL (≈ 31.3 µM).

As to `O=C(N[C@H](CO)[C@H](O)c1ccc([N+](=O)[O-])cc1)C(Cl)Cl` [CHLORAMPHENICOL], the MIC99 in the assay on Streptococcus pyogenes, against Escherichia coli, in the assay on Salmonella typhi (Salmonella enterica), against Klebsiella pneumoniae, against Staphylococcus aureus and in the assay on Bacillus subtilis was 50 µg/mL (≈ 155 µM) in each case. Moreover, the MIC99 against Pseudomonas aeruginosa amounted to 50 µg/mL (≈ 155 µM).
